Test results as given in ChEMBL document CHEMBL1157553, “Synthesis of novel aminoglycosides via allylic azide rearrangement for investigating the significance of 2'-amino group” (2010).
Converted amounts (≈) assume the structure as drawn.

What was measured:
[1] = system: Staphylococcus aureus; test: Antibacterial activity against aminoglycoside-susceptible Staphylococcus aureus ATCC 25923 after 12 to 18 hrs; format: functional
In short: (§1)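 Broth microdilution MIC. Bacteria grown in Trypticase Soy broth at 35 °C for 1–2 h, then diluted with broth to an absorbance of 0.08–0.1 at 625 nm. This suspension was further diluted into broth and dispensed into 96-well plates containing 2-fold serial dilutions of compound. Plates were incubated 12–18 h at 35 °C. MIC is the lowest concentration inhibiting growth, repeated at least three times.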

[2] = system: Escherichia coli; test: Antibacterial activity against aminoglycoside-susceptible Escherichia coli ATCC 25922 after 12 to 18 hrs; format: functional; in short: as §1
[3] = system: Staphylococcus aureus; test: Antibacterial activity against aminoglycoside-resistant Staphylococcus aureus ATCC 33591 after 12 to 18 hrs; format: functional
In short: (§2)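 Broth microdilution MIC. Bacteria grown in Trypticase Soy broth at 35 °C for 1–2 h, then adjusted to absorbance 0.08–0.1 at 625 nm. This suspension was diluted into 10 mL broth and dispensed into wells, and 2-fold serial dilutions of compound were added. Plates were incubated at 35 °C for 12–18 h. MIC was the lowest concentration inhibiting growth, with at least three repeats.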

[4] = system: Klebsiella pneumoniae; test: Antibacterial activity against aminoglycoside-resistant Klebsiella pneumoniae ATCC 700603 after 12 to 18 hrs
[5] = system: Klebsiella pneumoniae; test: Antibacterial activity against aminoglycoside-susceptible Klebsiella pneumoniae ATCC 13883 after 12 to 18 hrs; format: functional; in short: as §1
[6] = system: Pseudomonas aeruginosa; test: Antibacterial activity against aminoglycoside-resistant Pseudomonas aeruginosa ATCC 27853 after 12 to 18 hrs; format: functional; in short: as §2

Work on `NC[C@@H]1CC[C@@H](N)[C@@H](O[C@H]2[C@H](O)[C@@H](O[C@@H]3O[C@H](CO)[C@@H](O)[C@H](O)[C@H]3O)[C@H](N)C[C@@H]2N)O1` yielded an MIC [1] of 125 µg/mL (≈ 276 µM) and an MIC [2] of 64 µg/mL (≈ 141 µM).
With `CCCCCCNC(=O)O[C@@H]1[C@@H](O)[C@H](O[C@H]2O[C@H](CN)[C@@H](O)[C@H](O)[C@H]2N)[C@@H](N)C[C@H]1N` the MIC [3] was ≥ 250 µg/mL, the MIC [4] was 125 µg/mL (≈ 278 µM) and the MIC [5] was 16 µg/mL (≈ 35.6 µM). The MIC [6] was 64 µg/mL (≈ 142 µM).
Work on `NC[C@@H]1CC[C@@H](N)[C@@H](O[C@H]2[C@H](O)[C@@H](O)[C@H](N)C[C@@H]2N)O1` [GENTAMINE C1A] yielded an MIC [1] of 16 µg/mL (≈ 55.1 µM) and an MIC [2] of 32 µg/mL (≈ 110 µM).
Work on `NC[C@H]1O[C@H](O[C@H]2[C@H](O)[C@@H](O[C@H]3O[C@H](CO)[C@@H](O)[C@H](N)[C@H]3O)[C@H](N)C[C@@H]2N)[C@H](O)[C@@H](O)[C@@H]1O` [KANAMYCIN] yielded an MIC [1] of 2 µg/mL (≈ 4.13 µM) and an MIC [2] of 4 µg/mL (≈ 8.26 µM).
`NC[C@H]1O[C@H](O[C@H]2[C@H](O)[C@@H](O)[C@H](N)C[C@@H]2N)[C@H](N)[C@@H](O)[C@@H]1O` [NEAMINE] gave an MIC [1] of 4 µg/mL (≈ 12.4 µM), an MIC [3] of 125 µg/mL (≈ 388 µM) and an MIC [4] of 16 µg/mL (≈ 49.6 µM). For the same compound, the MIC [2] was 32 µg/mL (≈ 99.3 µM), the MIC [5] was 2 µg/mL (≈ 6.2 µM) and the MIC [6] was 64 µg/mL (≈ 199 µM).
`CCCCCCNC(=O)O[C@@H]1[C@@H](O)[C@H](O[C@H]2O[C@H](CN)CC[C@H]2N)[C@@H](N)C[C@H]1N` showed an MIC [1] of 125 µg/mL (≈ 299 µM), an MIC [3] of 64 µg/mL (≈ 153 µM) and an MIC [4] of 125 µg/mL (≈ 299 µM). The MIC [2] was ≥ 250 µg/mL, the MIC [5] was 16 µg/mL (≈ 38.3 µM) and the MIC [6] was 16 µg/mL (≈ 38.3 µM).
With `C[C@H]1O[C@@H](O[C@@H]2[C@@H](O)[C@H](O[C@@H]3CC[C@H](N)[C@@H](CN)O3)[C@@H](N)C[C@H]2N)[C@H](O)[C@@H](N)[C@@H]1O` the MIC [1] was 8 µg/mL (≈ 18.4 µM) and the MIC [2] was 16 µg/mL (≈ 36.7 µM).
In the case of `C[C@H]1O[C@@H](O[C@@H]2[C@@H](O)[C@H](N)C[C@H](N)[C@H]2O[C@H]2O[C@H](CN)CC[C@H]2N)[C@@H](O)[C@@H](O)[C@@H]1N`, the MIC [1] is reported as 4 µg/mL (≈ 9.18 µM) and the MIC [2] is reported as 16 µg/mL (≈ 36.7 µM).
`CCCCCCNC(=O)O[C@@H]1[C@@H](OC(=O)NCCCCCC)[C@H](N)C[C@H](N)[C@H]1O[C@@H]1CC[C@H](N)[C@@H](CN)O1` was tested, and the MIC [1] was 32 µg/mL (≈ 58.7 µM), the MIC [3] was 16 µg/mL (≈ 29.4 µM) and the MIC [4] was ≥ 250 µg/mL. For the same compound, the MIC [2] was 125 µg/mL (≈ 229 µM), the MIC [5] was 4 µg/mL (≈ 7.34 µM) and the MIC [6] was 16 µg/mL (≈ 29.4 µM).
With `NC[C@H]1O[C@H](O[C@H]2[C@H](O)[C@@H](O)[C@H](N)C[C@@H]2N)CC[C@@H]1N` the MIC [1] was 64 µg/mL (≈ 220 µM) and the MIC [2] was ≥ 250 µg/mL.
In the case of `CCCCCCNC(=O)O[C@@H]1[C@@H](OC(=O)NCCCCCC)[C@H](N)C[C@H](N)[C@H]1O[C@H]1O[C@H](CN)[C@@H](O)[C@H](O)[C@H]1N`, the MIC [3] is reported as 125 µg/mL (≈ 217 µM), the MIC [4] is reported as 125 µg/mL (≈ 217 µM) and the MIC [5] is reported as 32 µg/mL (≈ 55.5 µM). The MIC [6] was 125 µg/mL (≈ 217 µM).
With `NC[C@@H]1O[C@H](O[C@H]2[C@@H](O)[C@H](O[C@@H]3[C@@H](O)[C@H](N)C[C@H](N)[C@H]3O[C@H]3O[C@H](CN)[C@@H](O)[C@H](O)[C@H]3N)O[C@@H]2CO)[C@H](N)[C@@H](O)[C@@H]1O` [FRAMYCETIN] the MIC [1] was 1 µg/mL (≈ 1.63 µM) and the MIC [2] was 4 µg/mL (≈ 6.51 µM).
With `NC[C@H]1O[C@H](O[C@H]2[C@H](O)[C@@H](O[C@@H]3O[C@H](CO)[C@@H](O)[C@H](O)[C@H]3O)[C@H](N)C[C@@H]2N)CC[C@@H]1N` the MIC [1] was ≥ 250 µg/mL and the MIC [2] was ≥ 250 µg/mL.
`C[C@H]1O[C@@H](O[C@@H]2[C@@H](O)[C@H](N)C[C@H](N)[C@H]2O[C@@H]2CC[C@H](N)[C@@H](CN)O2)[C@@H](O)[C@@H](O)[C@@H]1N` gave an MIC [1] of 125 µg/mL (≈ 287 µM) and an MIC [2] of 125 µg/mL (≈ 287 µM).
`CCCCCCNC(=O)O[C@@H]1[C@@H](O)[C@H](O[C@@H]2CC[C@H](N)[C@@H](CN)O2)[C@@H](N)C[C@H]1N` was tested, and the MIC [1] was 32 µg/mL (≈ 76.6 µM), the MIC [3] was 64 µg/mL (≈ 153 µM) and the MIC [4] was ≥ 250 µg/mL. The MIC [2] was ≥ 250 µg/mL, the MIC [5] was 16 µg/mL (≈ 38.3 µM) and the MIC [6] was 16 µg/mL (≈ 38.3 µM).
With `NC[C@@H]1CC[C@@H](N)[C@@H](O[C@H]2[C@H](O)[C@@H](O[C@@H]3OC[C@@H](O)[C@H](N)[C@H]3O)[C@H](N)C[C@@H]2N)O1` the MIC [1] was 2 µg/mL (≈ 4.75 µM) and the MIC [2] was 4 µg/mL (≈ 9.49 µM).
